Values after ≈ are worked out from the molar mass of the structure shown. Active and inactive are the calls of the source. No cut-off for these calls is given here.
Key:
[1] = In vitro growth inhibition of NCI-H460 (human non-small cell lung carcinoma) cell line.; format: functional
SF-268 [2] = test: In vitro growth inhibition of central nervous system SF-268 cell line.; format: functional; details: Homo sapiens
KM-20L2 [3] = test: In vitro growth inhibition of KM20L2 cell line.; format: functional; details: Homo sapiens
MCF7 = test: Cell growth inhibition of breast MCF-7 cells, expressed as 50% reduction in the net protein increase; format: functional; details: Homo sapiens
Neisseria gonorrhoeae = test: The minimum inhibitory concentration (MIC) that inhibits all visible growth of the Neisseria gonorrhoeae (bacteria); format: functional
In short: (§1)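 Broth microdilution following NCCLS reference methods (M7-A4 for aerobic bacteria, the yeast broth dilution standard for fungi). MIC is the lowest compound concentration giving optically clear wells, with no visible growth of the test organism.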

BXPC-3 [4] = test: In vitro growth inhibition of BXPC-3 (human pancreatic adenocarcinoma) cell line.; format: functional
DU-145 [5] = test: In vitro growth inhibition of DU-145 (human prostate carcinoma) cell line.; format: functional
P388 [6] = test: In vitro inhibition of P388 (murine leukemia) cell proliferation.; format: functional; details: Mus musculus, read-out: ED50 (the source's name)
SF-268 (Homo sapiens) = test: The concentration causing 50% reduction in the net protein increase (cell growth inhibition, GI50) against central nervous system (CNS) SF-268 cells
Escherichia coli = test: The minimum inhibitory concentration (MIC) that inhibits all visible growth of the Escherichia coli (bacteria) at 64 ug/mL; NI is no inhibition; format: functional, organism-based; in short: as §1
DU-145 [7] = test: Cell growth inhibition of prostate DU-145 cells, expressed as 50% reduction in the net protein increase; format: functional; details: Homo sapiens
In short: (§2)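 Human tumour lines kept in 5% FBS/RPMI-1640, plated and incubated 24 h before compound dilutions were added. Exposure 48 h, then TCA fixation, washing and sulforhodamine B staining, with optical density read on a plate reader. GI50 is the concentration giving a 50% reduction in net protein increase, calculated from the OD data.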

Streptococcus pneumoniae = test: The minimum inhibitory concentration (MIC) that inhibits all visible growth of the Streptococcus pneumoniae (bacteria) at 64 ug/mL; NI is no inhibition; format: functional, organism-based; in short: as §1
Tubulin = Tubulin (Bos taurus, UniProt Q6B856+Q862L2+Q862F3); test: Inhibition of tubulin polymerization reported as IC50; format: functional
Tubulin (Bos taurus) [8] = biological target: T1, Tubulin (Bos taurus) (UniProt Q6B856+Q862L2+Q862F3); test: Inhibition of radiolabeled [3H]colchicine binding to tubulin at a concentration of 2 uM of the compound; format: protein assay
In short: (§3)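 [3H]colchicine 5.0 µM incubated with tubulin 1.0 µM plus inhibitor at the stated level, 10 min at 37 °C, then colchicine binding measured. Reported as percent inhibition.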

Enterobacter cloacae = test: The minimum inhibitory concentration (MIC) that inhibits all visible growth of the Enterobacter cloacae (bacteria) at 64 ug/mL; NI is no inhibition; format: functional, organism-based; in short: as §1
[9] = tested on: Stenotrophomonas maltophilia; test: The minimum inhibitory concentration (MIC) that inhibits all visible growth of the Stenotrophomonas maltophilia (bacteria) at 64 ug/mL; NI is no inhibition; format: functional, organism-based; in short: as §1
Enterococcus faecalis [10] = test: the minimum inhibitory concentration (MIC) that inhibits all visible growth of the Enterococcus faecalis (bacteria) at 64 ug/mL; NI is no inhibition; format: functional, organism-based; in short: as §1
Enterococcus faecalis [11] = test: The minimum inhibitory concentration (MIC) that inhibits all visible growth of the Enterococcus faecalis (bacteria) at 64 ug/mL; NI is no inhibition; format: functional, organism-based; in short: as §1
Staphylococcus aureus = test: The minimum inhibitory concentration (MIC) that inhibits all visible growth of the Staphylococcus aureus (bacteria) at 64 ug/mL; NI is no inhibition; format: functional, organism-based; in short: as §1
BXPC-3 [12] = test: Cell growth inhibition against pancreatic BXPC-3 cells, 50% reduction in the net protein increase; format: functional; details: Homo sapiens; in short: as §2
Micrococcus luteus = test: the minimum inhibitory concentration (MIC) that inhibits all visible growth of the Micrococcus luteus (bacteria) at 64 ug/mL; NI is no inhibition; format: functional, organism-based; in short: as §1
NCI-H460 = test: Cell growth inhibition of lung-NSC NCI-H460 cells, expressed as 50% reduction in the net protein increase; format: functional; details: Homo sapiens; in short: as §2
P388 [13] = test: Evaluated for cell growth inhibition of the mouse leukemia P388 cells in 10% horse serum/Fisher media; format: functional; details: read-out: ED50 (the source's name)
In short: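 Murine P388 leukaemia cells grown in 10% horse serum/Fisher medium, incubated 24 h, then compound dilutions added. After 48 h, cells counted on a Coulter Z1 particle counter and the ED50 for growth inhibition calculated.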

Candida albicans = test: The minimum inhibitory concentration (MIC) that inhibits all visible growth of the Candida albicans (fungus) at 64 ug/mL; NI is no inhibition; format: functional, organism-based; in short: as §1
KM-20L2 [14] = test: Cell growth inhibition of colon KM20L2 cells, expressed as 50% reduction in the net protein increase; format: functional; details: Homo sapiens; in short: as §2
Tubulin (Bos taurus) [15] = biological target: T1, Tubulin (Bos taurus); test: Inhibition of radiolabeled [3H]colchicine binding to tubulin at a concentration of 5 uM of the compound; format: protein assay; in short: as §3
Cryptococcus neoformans = test: Minimum inhibitory concentration (MIC) that inhibits all visible growth of the Cryptococcus neoformans (fungus) at 64 ug/mL; NI is no inhibition; format: functional, organism-based; in short: as §1
SF-268 [16] = test: Cell growth inhibition of central nervous system (CNS) SF-268 cells, expressed as 50% reduction in the net protein increase; format: functional; details: Homo sapiens; in short: as §2

Compound	GI50 [1]	GI50 (SF-268 [2])	GI50 (KM-20L2 [3])	GI50 (MCF7)	MIC (Neisseria gonorrhoeae)	GI50 (BXPC-3 [4])	GI50 (DU-145 [5])	EC50 (P388 [6])	also measured
COc1ccc(/C=C\c2cc(O)cc(O)c2)cc1	6.4 µg/mL (≈ 26.4 µM)	15.6 µg/mL (≈ 64.4 µM)	17.7 µg/mL (≈ 73.1 µM)	12.7 µg/mL (≈ 52.4 µM)	16 µg/mL (≈ 66 µM)	14.1 µg/mL (≈ 58.2 µM)	10.6 µg/mL (≈ 43.8 µM)	2.75 µg/mL (≈ 11.4 µM)	
COc1cc(/C=C/c2ccc(O)cc2)cc(OC)c1 [PTEROSTILBENE]	2.7 µg/mL (≈ 10.5 µM)		3.4 µg/mL (≈ 13.3 µM)	2.3 µg/mL (≈ 8.97 µM)		6.5 µg/mL (≈ 25.4 µM)	2.7 µg/mL (≈ 10.5 µM)	4.87 µg/mL (≈ 19 µM)	GI50 (SF-268 (Homo sapiens)): 4.3 µg/mL (≈ 16.8 µM)
COc1ccc(C(=O)c2cc(OC)cc(OC)c2)cc1					32 µg/mL (≈ 118 µM)				MIC (Escherichia coli): inactive; GI50 (DU-145 [7]): 1.2 µg/mL (≈ 4.41 µM); MIC (Streptococcus pneumoniae): inactive; IC50 (Tubulin): 2600 nM; inhibition (Tubulin (Bos taurus) [8]): 47%; MIC (Enterobacter cloacae): inactive; MIC [9]: inactive; MIC (Enterococcus faecalis [10]): inactive; MIC (Enterococcus faecalis [11]): inactive; MIC (Staphylococcus aureus): inactive; GI50 (BXPC-3 [12]): 0.42 µg/mL (≈ 1.54 µM); MIC (Micrococcus luteus): inactive; GI50 (NCI-H460): 0.53 µg/mL (≈ 1.95 µM); EC50 (P388 [13]): 1.23 µg/mL (≈ 4.52 µM); MIC (Candida albicans): inactive; GI50 (KM-20L2 [14]): 0.42 µg/mL (≈ 1.54 µM); inhibition (Tubulin (Bos taurus) [15]): 69%; MIC (Cryptococcus neoformans): inactive; GI50 (SF-268 [16]): 0.86 µg/mL (≈ 3.16 µM)
COc1ccc(C(O)c2cc(OC)cc(OC)c2)cc1 (stereo not drawn)	21.7 µg/mL (≈ 79.1 µM)	23.3 µg/mL (≈ 84.9 µM)	21 µg/mL (≈ 76.6 µM)			16.1 µg/mL (≈ 58.7 µM)	23.2 µg/mL (≈ 84.6 µM)	20.2 µg/mL (≈ 73.6 µM)	
COc1ccc(/C=C/c2cc(OC)cc(OC)c2)cc1 [TRISMETHOXYRESVERATROL]	0.62 µg/mL (≈ 2.29 µM)	0.56 µg/mL (≈ 2.07 µM)				0.35 µg/mL (≈ 1.29 µM)	1.5 µg/mL (≈ 5.55 µM)	2.77 µg/mL (≈ 10.2 µM)	
COc1ccc(/C=C/c2cc(O)cc(O)c2)cc1 [RESVERATROL 4'-METHYL ETHER]	6.8 µg/mL (≈ 28.1 µM)	3.1 µg/mL (≈ 12.8 µM)	3.8 µg/mL (≈ 15.7 µM)	3.4 µg/mL (≈ 14 µM)		6.3 µg/mL (≈ 26 µM)	2.7 µg/mL (≈ 11.1 µM)	28.9 µg/mL (≈ 119 µM)	

Reference: ChEMBL document CHEMBL1135463 (J Med Chem, 2002)
